# EBV gp42 inh: inhibitors of Epstein-Barr virus glycoprotein 42; Q1HVG2; Fluorescence polarization binding assay, mP read-out; inhibition, % (tested at 21.74 µM); actives 0.42% (n = 220,000); in the data active = inhibition above about 50%
# Mcl1-Bid inh: Mcl-1/Bid interaction inhibition. Q07820. TR-FRET Mcl-1/Bid-Dy647 peptide binding, 1536-well. inhibition, % at 21.7 µM. actives 0.97% (n = 220,000);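 active = compounds that cut the binding signal by more than half at the single screening dose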;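 note: His-tagged Mcl-1 with europium anti-His antibody binding Bid BH3 peptide; 0% = Mcl-1 plus peptide wells and 100% = peptide-only wells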
# Target sequence (Q07820 whole entry, looked up): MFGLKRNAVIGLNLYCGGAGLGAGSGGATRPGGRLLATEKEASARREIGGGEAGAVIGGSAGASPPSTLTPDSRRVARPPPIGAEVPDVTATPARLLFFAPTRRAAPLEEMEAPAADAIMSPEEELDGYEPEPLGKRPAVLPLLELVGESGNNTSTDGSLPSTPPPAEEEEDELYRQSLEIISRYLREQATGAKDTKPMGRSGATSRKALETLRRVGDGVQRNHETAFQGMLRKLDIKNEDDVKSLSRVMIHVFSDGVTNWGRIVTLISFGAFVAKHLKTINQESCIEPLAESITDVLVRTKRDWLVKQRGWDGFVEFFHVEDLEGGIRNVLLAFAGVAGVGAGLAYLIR
# Mcl1-Noxa inh: disrupts binding of human Mcl-1 to Noxa peptide; AID 1022; Q07820; TR-FRET Mcl-1/Noxa peptide binding, 2 h; inhibition, % at 21.7 µM; actives 1.5% (n = 220,000);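 active = compounds that cut the protein-peptide binding signal by more than 50% relative to plate controls in a single-dose test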;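 note: His-tagged Mcl-1 with rhodamine Noxa BH3 peptide and terbium anti-His antibody; 0% = Mcl-1 plus Noxa peptide wells and 100% = peptide-only wells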
# Bim-Mcl-1: inhibitors of Bim-Mcl-1 interaction, human; actives 0.1% (n = 190,000); inhibition, % at 10 µM; Bead-based flow cytometry, Bim peptide-Mcl-1 binding; AID 1009; Q07820; in the data active = inhibition above about 40%;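 note: 0% = no compound tracer wells and 100% = peptide blocker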
# RBBP9 inh: human RBBP9 hydrolase inhibition; O75884; recombinant RBBP9, FP-Rh probe fluorescence polarization; inhibition, % at 7.94 µM; actives 0.2% (n = 220,000); AID 1515;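 active = inhibition above the campaign mean of all tested compounds plus 3 SD, cut at about 14% in these data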;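 note: plate controls were DMSO wells with RBBP9 for no effect and wells lacking RBBP9 protein for full effect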
# Target sequence (O75884 whole entry, looked up): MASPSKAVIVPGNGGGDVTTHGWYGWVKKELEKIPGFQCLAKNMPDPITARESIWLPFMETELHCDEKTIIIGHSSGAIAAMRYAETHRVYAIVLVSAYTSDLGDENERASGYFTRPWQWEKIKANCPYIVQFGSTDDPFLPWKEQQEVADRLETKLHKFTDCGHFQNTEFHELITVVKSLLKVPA
#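 Measured by: FP readout at 525/598 nm; material: recombinant human RBBP9; also added: Serine-hydrolase probe FP-Rh, 375 nM pre-mixing; medium: Tris buffer pH 8.0, NaCl, Pluronic; replication: one well per compound; doses: one concentration, 7.94 µM nominal, 0.794% DMSO; timing: preincubation 30 min plus labeling 45 min at 25 °C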
# MCL1-BIM inh: disrupts human MCL1 binding to BIM-BH3 peptide. AID 2057. GST-MCL1 / FITC-Bim-BH3 fluorescence polarization. actives 0.68% (n = 320,000). inhibition, % at 10.9 µM;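 active = inhibition above the mean inhibition of all tested compounds plus 3 SD, set per campaign, cut at about 40% in these data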;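 note: 0% = DMSO wells and 100% = unlabeled Bim-BH3 peptide control; higher means more loss of mP so more displacement of Bim peptide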
# An asterisk follows results filed as active; . = no result given. Compounds with a hit are over-represented: about 2.2% of the library has one in this group of screens.
SMILES,EBV gp42 inh,Mcl1-Bid inh,Mcl1-Noxa inh,Bim-Mcl-1,RBBP9 inh,MCL1-BIM inh
COc1ccc2cc(C(=O)N3CCc4ccccc43)[nH]c2c1,.,.,.,.,.,4.4
O=C(Nc1ccccc1)Nc1ccc2ncoc2c1,5.6,-27.4,15.3,91.0*,0.1,-0.3
COC(CNC(=O)C(=O)NCC1CCCN1S(=O)(=O)c1cccs1)OC (configuration not stated),.,.,.,.,.,7.0
Cc1c(NCc2cc(Cl)cc(Cl)c2O)c(=O)n(-c2ccccc2)n1C,17.0,-11.5,7.4,-1.0,-7.8,3.0
O=C(CSc1nccn1Cc1ccccc1)NC1CCCC1,.,.,.,.,.,-2.6
COc1cc(N2C(=O)C=CC2=O)c(OC)cc1Cl,-12.3,21.0,58.7*,.,-4.5,10.0
COc1cc(-c2nc(-c3ccc4c(c3)-c3ccccc3S4(=O)=O)c(-c3ccccc3)[nH]2)cc(OC)c1O,-6.4,10.4,58.2*,2.0,2.5,8.4
CC1(OC(=O)C2CCCC2)C(=O)C=C2C=C3CCCN3C=C2C1=O (configuration not stated),.,.,.,.,.,29.1
O=C(O)CCc1ccc(-c2cccs2)n1CCc1ccccc1,-5.0,-49.0,21.7,-1.0,-4.9,1.9
C=C(C)C(=O)Nc1cccc(C2=NOC3(C2)C[C@@H](C(N)=O)N(C(=O)c2ccc(Cl)cc2)C3)c1 (some centres not stated),-29.1,-98.0,75.1*,.,.,14.1
CCCSc1cc(NCCOC(=O)CCC)c([N+](=O)[O-])c2nonc12,5.2,-9.8,7.5,0.0,-0.9,4.3
O=C(NCCc1ccccc1)C1CCN(S(=O)(=O)c2ccc(-c3nn[nH]n3)cc2)CC1,-10.3,87.9*,8.9,-3.0,-4.7,-5.9
O=C(N/N=C/c1ccc(O)c(O)c1)c1ccc(CSc2cccc3cccnc23)cc1,-2.0,-6.5,76.1*,-9.0,-11.7,15.1
CCC(CO)N=CC1=C(O)CC(c2ccccc2)CC1=O (configuration not stated),.,.,.,.,.,2.6
CC(OC(=O)Cn1nnc2ccccc21)C(=O)NC1CCCC1 (configuration not stated),.,.,.,.,.,1.4
CN(CCOc1ccc(Cl)cc1)C(=O)C1CCN(C(=O)c2ccc(F)cc2)CC1,.,.,.,.,.,-7.1
Cc1ccc(S(=O)(=O)Nc2csc(C)c2C(=O)O)cc1,3.1,19.3,54.2*,.,-0.6,25.8
O=C(N=Nc1ccc(NOC(=O)c2ccccc2Br)cc1)c1ccccc1O,51.1*,-61.5,36.2,-1.0,1.1,19.1
O=C(Nc1ccc2c(c1)nc1n2CCSC1)c1ccco1,18.1,5.1,60.0*,-1.0,-6.1,17.8
COCCN=c1scc(-c2ccccc2)n1/N=C/c1c[nH]c2ccccc12,-7.7,-35.6,17.5,-7.0,0.3,-3.2
CCCOc1ccc(/C=C/C(=O)OCC(=O)N(C)c2c(N)n(Cc3ccccc3)c(=O)[nH]c2=O)cc1OCC,.,.,.,.,.,-9.9
Cc1ccc(N(CC(=O)NCc2ccc(F)cc2)S(=O)(=O)c2c(C)nn(C)c2C)cc1,.,.,.,.,.,5.8
COc1ccc(OCc2nnc(SCC(=O)N3C(C)CCCC3C)o2)cc1 (configuration not stated),.,.,.,.,.,-2.6
O=C(O)CCc1nc(-c2cccs2)no1,-3.9,-5.4,83.7*,-5.0,-1.6,6.2
CC1CCN(C(CNS(=O)(=O)c2ccccc2)c2ccccc2)CC1 (configuration not stated),.,.,.,.,.,5.0
SMILES,EBV gp42 inh,Mcl1-Bid inh,Mcl1-Noxa inh,Bim-Mcl-1,RBBP9 inh,MCL1-BIM inh
C=CCN1C(=O)C2(c3ccccc31)C1CCCC=C1C(C#N)=C(N)C2(C#N)C#N (configuration not stated),-17.3,-58.6,1.0,-4.0,-8.8,4.7
COc1cc(C=C2C(=O)c3ccccc3C2=O)cc(OC)c1OC,95.4*,-28.8,21.1,2.0,1.2,4.1
Cc1nc(NC(=O)c2ccccc2)sc1-c1csc(Nc2ccc(C(=O)O)cc2)n1,70.8*,91.1*,90.4*,.,-4.4,.
COc1ccc(NC(=O)Cn2ncc(Cl)c(Cl)c2=O)cc1S(=O)(=O)N1CCOCC1,60.7*,-16.2,78.0*,0.0,-6.3,26.6
O=C(c1cccc(C(=O)N2CCN(c3ccccc3F)CC2)c1)N1CCN(c2ccccc2F)CC1,2.1,8.3,12.8,-4.0,-2.4,0.6
COc1cc(/C=c2\sc3nc(-c4ccncc4)nn3c2=O)ccc1OC(C)=O,36.8,49.9,70.4*,-4.0,-5.7,.
Cc1cc(C)c2[nH]c(=O)c(=O)[nH]c2c1,-15.7,2.7,9.1,-1.0,-0.3,1.8
COc1ccccc1/C=C/C=c1\sc2nc(=O)c(Cc3ccccc3)nn2c1=O,-14.9,-34.5,50.9*,.,3.6,19.6
Cc1cc(C)n(Cc2ccc(C(=O)O)cc2)n1,-22.7,-17.9,0.1,-1.0,0.2,4.1
CCOC(=O)C1CSc2[nH]c(=O)sc2C1c1ccccc1 (configuration not stated),18.6,-9.0,6.4,0.0,0.1,6.2
CCCOc1ccc(C(=O)Nc2ccc(NC(=O)c3cccs3)cc2)cc1,.,.,.,.,.,-0.1
CC1(C)CC(=O)C(C=Nc2cccc(/N=C/C3=C(O)CC(C)(C)CC3=O)n2)=C(O)C1,-3.3,-19.0,84.7*,-2.0,3.1,.
O=C(Cc1cccs1)Nc1nc(-c2cccnc2)cs1,11.7,-63.2,72.0*,.,-1.4,18.5
COc1cccc(Nc2nc(-c3sc(NC(=O)c4ccccc4)nc3C)cs2)c1,21.7,-42.7,19.7,-5.0,-6.0,-11.1
COP(=O)(OC)C(NC(=O)Nc1ccccc1)c1ccccc1 (configuration not stated),-15.2,-0.5,6.7,.,1.9,-0.6
Cc1ccc(S(=O)(=O)N(CC(=O)NCCSc2ccccn2)c2ccccc2F)cc1,.,.,.,.,.,-1.2
COc1ccc(N2CCC(CNC(=S)Nc3c(C)cc(C)cc3C)C2)cc1 (configuration not stated),5.2,-79.5,4.8,.,-8.4,10.2
CCCC[n+]1ccc(-c2nc3ccc([N+](=O)[O-])cc3[nH]2)cc1,-12.8,-4.2,14.2,-3.0,4.0,-0.9
COc1ccc(Cl)cc1NC(=O)CN1CCN(S(=O)(=O)N2CCCCC2)CC1,.,.,.,.,.,3.6
Cc1ccc2nsnc2c1NC(=O)c1ccc(-c2cc(Cl)ccc2Cl)o1,-22.3,31.3,50.8*,2.0,-12.3,1.7
CN(C)S(=O)(=O)c1cccc(NC(=O)c2cc3c(=O)n4ccccc4nc3s2)c1,4.5,68.9*,-82.7,-2.0,3.0,-0.6
COc1ccc(CCNCc2cc(C)n(-c3ccc(OC)cc3)c2C)cc1,.,.,.,.,.,1.7
CCN(CC)S(=O)(=O)c1ccc(NC(=O)Nc2cccc(C(F)(F)F)c2)cc1,-11.8,100.6*,3.1,0.0,-91.4,-6.1
Oc1cc2c(cc1C(c1ccc(Cl)c(Cl)c1)N1CCCC1)OCO2 (configuration not stated),8.5,94.4*,91.9*,-3.0,0.3,.

# Assay outcomes deposited in PubChem BioAssay by several laboratories.
